{
  "source": "paper PMC4462192",
  "about": "(Bioorganic & medicinal chemistry letters, 2015)",
  "key": {"[1]": {"tested_on": "RPMI-8226 cells", "assay": "intracellular lambda light chain ELISA", "assay_type": "cell-based, human", "details": "48 hours, 5 mM, vs untreated control", "how_it_was_run": "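RPMI-8226 cells were incubated for 48 hours with test compound at 5 mM, alongside untreated and lovastatin (20 μM) controls. Intracellular lambda light chain was quantified by ELISA and expressed as percent of untreated control, mean + SD, n=3. Significance versus untreated cells was assessed by unpaired two-tailed t-test at p<0.05.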"}, "[2]": {"tested_on": "Rab6 geranylgeranylation in RPMI-8226 cells", "assay": "immunoblot for membrane-bound Rab6", "assay_type": "cell-based, human", "details": "48 hours, 5 mM, detergent (membrane) fraction", "how_it_was_run": "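RPMI-8226 human myeloma cells were exposed to test compound at 5 mM or left untreated for 48 hours, with lovastatin at 20 μM as a global prenylation-disruption control. Cells were lysed by Triton X-114 partitioning to give the detergent (membrane) fraction, which was immunoblotted for Rab6 with calnexin as the loading control. Blots are representative of two independent studies.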"}, "[3]": {"biological_target": "T1, GGTase II (Homo sapiens, UniProt P53611+Q92696)", "T1 sequence (Q92696 1-567)": "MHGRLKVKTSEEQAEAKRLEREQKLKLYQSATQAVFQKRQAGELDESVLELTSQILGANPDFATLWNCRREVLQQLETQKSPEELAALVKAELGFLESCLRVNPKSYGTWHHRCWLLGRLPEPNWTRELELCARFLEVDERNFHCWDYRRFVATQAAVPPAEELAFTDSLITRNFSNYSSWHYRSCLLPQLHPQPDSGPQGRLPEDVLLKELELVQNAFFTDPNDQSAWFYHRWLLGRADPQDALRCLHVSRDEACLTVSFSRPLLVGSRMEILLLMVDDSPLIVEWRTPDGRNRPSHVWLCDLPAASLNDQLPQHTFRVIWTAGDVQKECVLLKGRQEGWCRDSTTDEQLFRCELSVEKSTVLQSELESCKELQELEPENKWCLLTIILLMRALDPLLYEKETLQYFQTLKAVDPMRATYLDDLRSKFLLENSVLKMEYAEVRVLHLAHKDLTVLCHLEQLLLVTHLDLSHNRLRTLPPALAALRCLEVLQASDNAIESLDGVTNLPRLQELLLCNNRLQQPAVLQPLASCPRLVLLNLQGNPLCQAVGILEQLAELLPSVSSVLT", "T1 sequence (P53611 1-331)": "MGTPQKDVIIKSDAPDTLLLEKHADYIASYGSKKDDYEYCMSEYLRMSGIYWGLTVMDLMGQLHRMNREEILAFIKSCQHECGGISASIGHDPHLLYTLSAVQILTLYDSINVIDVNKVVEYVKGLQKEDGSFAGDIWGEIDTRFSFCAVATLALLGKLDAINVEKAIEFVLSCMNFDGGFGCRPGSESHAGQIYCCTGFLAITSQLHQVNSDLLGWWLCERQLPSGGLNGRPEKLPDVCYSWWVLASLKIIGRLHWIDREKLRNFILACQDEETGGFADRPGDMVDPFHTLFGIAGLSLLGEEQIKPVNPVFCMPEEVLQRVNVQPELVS", "details": "cited from earlier work"}, "[4]": {"tested_on": "farnesyl diphosphate synthase (FDPS)", "details": "cited from earlier work"}, "[5]": {"tested_on": "geranylgeranyl diphosphate synthase (GGDPS)", "details": "cited from earlier work"}},
  "data": [
    {"smiles": "O=C(O)C(Cc1ccc[n+]([O-])c1)P(=O)(O)O", "note": "(stereo not drawn) [compound 7]", "values": [
      {"measurement": "intracellular lambda light chain accumulation", "setting": "[1]", "result": "do not significantly alter light chain trafficking"},
      {"measurement": "membrane-bound Rab6 level", "setting": "[2]", "result": "did not decrease membrane-bound Rab6 levels"}
    ]},
    {"smiles": "O=C(O)C(O)(Cc1ccc[n+]([O-])c1)P(=O)(O)O", "note": "(stereo not drawn) [compound 6]", "values": [
      {"measurement": "intracellular lambda light chain accumulation", "setting": "[1]", "result": "induce an accumulation of intracellular light chain"},
      {"measurement": "membrane-bound Rab6 level", "setting": "[2]", "result": "diminished the level of membrane-bound Rab6 to a lesser extent"}
    ]},
    {"smiles": "O=C(O)C(O)(Cc1cccnc1)P(=O)(O)O", "note": "(stereo not drawn) [compound 1, 2-(3-pyridinyl)-1-hydroxyethylidene-1,1-phosphonocarboxylic acid]", "values": [
      {"measurement": "difference in activity between the enantiomers", "setting": "[3]", "result": "~ 4 fold"},
      {"measurement": "intracellular lambda light chain accumulation", "setting": "[1]", "result": "induce an accumulation of intracellular light chain"},
      {"measurement": "activity against FDPS", "setting": "[4]", "result": "show little activity against FDPS"},
      {"measurement": "membrane-bound Rab6 level", "setting": "[2]", "result": "induces a decrease in the amount of membrane-bound Rab6"}
    ]},
    {"smiles": "O=P(O)(O)C(O)(Cc1cccnc1)P(=O)(O)O", "note": "[compound 3, risedronate]", "values": [
      {"measurement": "IC50", "setting": "[4]; read-out: FDPS IC50", "result": "[…]"}
    ]},
    {"smiles": "O=C(O)C(O)(Cc1cnc2ccccn12)P(=O)(O)O", "note": "(single isomer, unassigned; enantiomer 4) [(+)-enantiomer 4]", "values": [
      {"measurement": "activity of (+)-enantiomer relative to (−)-enantiomer", "setting": "[3]", "result": "~ 60 fold"},
      {"measurement": "inhibition of other enzyme involved in isoprenoid biosynthesis, probably GGDPS", "setting": "[5]", "result": "weak inhibition"}
    ]},
    {"smiles": "O=C(O)C(Cc1cccnc1)P(=O)(O)O", "note": "(stereo not drawn) [compound 2, 2-(3-pyridinyl)-1-ethylidene-1,1-phosphonocarboxylic acid]", "values": [
      {"measurement": "GGTase II potency relative to PEHPC", "setting": "[3]", "result": "potency similar to PEHPC"},
      {"measurement": "intracellular lambda light chain accumulation", "setting": "[1]", "result": "do not significantly alter light chain trafficking"},
      {"measurement": "activity against FDPS", "setting": "[4]", "result": "show little activity against FDPS"},
      {"measurement": "membrane-bound Rab6 level", "setting": "[2]", "result": "diminished the level of membrane-bound Rab6 to a lesser extent"}
    ]}
  ]
}
